Experimental data: ChEMBL document CHEMBL4840309, “Nanomolar inhibition of human OGA by 2-acetamido-2-deoxy-d-glucono-1,5-lactone semicarbazone derivatives” (Eur J Med Chem, 2021)

Columns and labels:
[1] = target: T1, Protein O-GlcNAcase (Homo sapiens, UniProt O60502); assay: Inhibition of OGA (unknown origin) using pNP-O-GlcNAc as substrate assessed as inhibition constant incubated for 30 mins
T1 sequence (O60502 whole entry): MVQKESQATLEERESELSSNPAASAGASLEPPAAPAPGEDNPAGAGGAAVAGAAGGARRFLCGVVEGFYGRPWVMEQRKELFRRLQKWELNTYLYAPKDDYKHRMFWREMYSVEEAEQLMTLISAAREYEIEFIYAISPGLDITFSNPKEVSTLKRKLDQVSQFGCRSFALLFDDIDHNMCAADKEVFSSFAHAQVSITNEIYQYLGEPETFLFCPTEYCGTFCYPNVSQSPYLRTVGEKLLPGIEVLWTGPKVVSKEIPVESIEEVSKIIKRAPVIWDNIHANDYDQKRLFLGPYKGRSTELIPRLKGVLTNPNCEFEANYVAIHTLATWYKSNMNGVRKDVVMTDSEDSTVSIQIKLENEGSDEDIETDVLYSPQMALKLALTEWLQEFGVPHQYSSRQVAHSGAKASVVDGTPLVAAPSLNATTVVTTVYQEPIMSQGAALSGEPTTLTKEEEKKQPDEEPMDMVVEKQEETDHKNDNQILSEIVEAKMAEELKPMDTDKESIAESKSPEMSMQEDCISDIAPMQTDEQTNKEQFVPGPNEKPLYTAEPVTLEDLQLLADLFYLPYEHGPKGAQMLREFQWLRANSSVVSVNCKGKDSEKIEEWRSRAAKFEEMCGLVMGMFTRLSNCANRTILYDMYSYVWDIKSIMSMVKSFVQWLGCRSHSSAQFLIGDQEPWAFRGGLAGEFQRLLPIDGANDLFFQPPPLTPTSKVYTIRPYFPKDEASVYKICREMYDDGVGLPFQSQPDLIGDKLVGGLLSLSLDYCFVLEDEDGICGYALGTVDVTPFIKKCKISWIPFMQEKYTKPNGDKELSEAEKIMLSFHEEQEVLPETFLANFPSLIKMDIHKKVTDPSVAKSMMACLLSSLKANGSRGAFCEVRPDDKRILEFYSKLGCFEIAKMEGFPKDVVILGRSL

[2] = target: T1, Protein O-GlcNAcase; assay: Competitive inhibition of N-terminal His-tagged human OGA using pNP-GlcNAc as chromogenic substrate assessed as inhibition constant by measuring liberation of nitrophenol preincubated with enzyme followed by substrate addition by Dixon plot analysis
How it was run: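 His6-tagged full-length human OGA (Rosetta(DE3), Co2+ IMAC), 33 nM. Pre-incubated with inhibitor at 37 °C in 50 mM potassium phosphate, pH 7.5, 1 ml. Started by adding pNP-GlcNAc at three concentrations. Release of p-nitrophenol followed continuously at 400 nm. Initial rates in triplicate; Ki by linear regression of Dixon plots; modality checked by Cornish-Bowden plots.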

[3] = target: T2, HEXA/HEXB (Bos taurus, UniProt Q0V8R6+H7BWW2); assay: Competitive inhibition of cow HexA/HexB (unknown origin) using pNP-GlcNAc as substrate assessed as inhibition constant by measuring liberation of nitrophenol preincubated with enzyme followed by substrate addition by Dixon plot analysis; assay type: protein
T2 sequence (Q0V8R6 whole entry): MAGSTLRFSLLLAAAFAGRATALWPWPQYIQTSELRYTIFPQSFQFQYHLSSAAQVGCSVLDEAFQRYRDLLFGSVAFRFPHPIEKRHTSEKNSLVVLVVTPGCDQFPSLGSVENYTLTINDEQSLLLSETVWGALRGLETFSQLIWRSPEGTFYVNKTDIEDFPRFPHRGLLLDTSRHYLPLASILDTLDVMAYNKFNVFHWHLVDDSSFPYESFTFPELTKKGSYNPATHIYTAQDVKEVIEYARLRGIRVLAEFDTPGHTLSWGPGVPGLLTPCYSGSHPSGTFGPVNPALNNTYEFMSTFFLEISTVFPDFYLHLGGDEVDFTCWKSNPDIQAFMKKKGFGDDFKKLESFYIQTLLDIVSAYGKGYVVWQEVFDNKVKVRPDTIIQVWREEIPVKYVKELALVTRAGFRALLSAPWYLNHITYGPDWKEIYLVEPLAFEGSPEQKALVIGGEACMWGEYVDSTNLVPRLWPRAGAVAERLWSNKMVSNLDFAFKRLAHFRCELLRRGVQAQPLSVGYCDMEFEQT
T2 sequence (H7BWW2 whole entry): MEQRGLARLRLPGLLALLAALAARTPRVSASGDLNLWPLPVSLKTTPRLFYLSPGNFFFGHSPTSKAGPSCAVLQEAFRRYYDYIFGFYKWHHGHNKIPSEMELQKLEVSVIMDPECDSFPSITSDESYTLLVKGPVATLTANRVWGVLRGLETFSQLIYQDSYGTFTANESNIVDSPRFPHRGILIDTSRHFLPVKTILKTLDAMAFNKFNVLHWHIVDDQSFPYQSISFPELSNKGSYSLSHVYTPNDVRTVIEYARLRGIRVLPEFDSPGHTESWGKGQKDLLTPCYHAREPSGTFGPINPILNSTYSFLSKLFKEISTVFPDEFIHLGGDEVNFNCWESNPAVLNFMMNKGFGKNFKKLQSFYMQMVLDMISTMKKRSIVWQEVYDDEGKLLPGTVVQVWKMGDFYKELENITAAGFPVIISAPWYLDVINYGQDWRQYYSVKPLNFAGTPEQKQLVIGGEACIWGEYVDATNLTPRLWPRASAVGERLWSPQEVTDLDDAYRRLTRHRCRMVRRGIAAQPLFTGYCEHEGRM

[4] = target: T1, Protein O-GlcNAcase; assay: Competitive inhibition of N-terminal His-tagged human OGA using 4-Mu-GlcNAc as substrate assessed as inhibition constant by measuring liberation of […] preincubated with enzyme followed by substrate addition by Cornish-Bowden method
How it was run: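 Full-length long isoform of human OGA with an N-terminal His6 tag, expressed in E. coli Rosetta(DE3) and purified on Co2+ IMAC. 3 nM enzyme was pre-incubated at 37 °C with inhibitor (0–100 nM) in 50 mM potassium phosphate, pH 7.5. Reaction was started with 4-MU-GlcNAc at three levels. Fluorescence (ex 360, em 450) was read every 10 s for 10 min. Triplicates; Ki from Dixon plot; mode by Cornish-Bowden.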

[5] = target: T2, HEXA/HEXB; assay: Inhibition of HexA/HexB (unknown origin); assay type: protein assay, Homo sapiens

Row | Ki [1] [nM] | Ki [2] [nM] | Ki [3] [nM] | Ki [4] [nM] | Ki [5] [nM] | Structure (SMILES)
1 | 1600 |  |  |  |  | CC(=O)N[C@H]1/C(=N/O)O[C@H](CO)[C@@H](O)[C@@H]1O
2 |  | 27000 | 30000 |  |  | CC(=O)N[C@H]1/C(=N/NC(=S)Nc2ccccc2)O[C@H](CO)[C@@H](O)[C@@H]1O
3 |  | 270 | 413 |  |  | COc1ccc(NC(=O)N/N=C2\O[C@H](CO)[C@@H](O)[C@H](O)[C@H]2NC(C)=O)cc1
4 |  |  | 47 | 36 |  | CC(=O)N[C@H]1/C(=N/NC(=O)Nc2ccc3ccccc3c2)O[C@H](CO)[C@@H](O)[C@@H]1O
5 |  | 190 | 205 |  | 130 | CC(=O)N[C@H]1/C(=N/NC(=O)Nc2ccccc2)O[C@H](CO)[C@@H](O)[C@@H]1O
6 |  | 506 | 154 |  |  | CC(=O)N[C@H]1/C(=N/NC(=O)Nc2cccc3ccccc23)O[C@H](CO)[C@@H](O)[C@@H]1O
7 |  |  | 170 | 83 |  | CC(=O)N[C@H]1/C(=N/NC(=O)Nc2ccc(Cl)cc2)O[C@H](CO)[C@@H](O)[C@@H]1O
8 |  | 167 | 125 |  |  | CC(=O)N[C@H]1/C(=N/NC(=O)Nc2ccc(C(F)(F)F)cc2)O[C@H](CO)[C@@H](O)[C@@H]1O
9 |  | 155 | 332 |  |  | CC(=O)N[C@H]1/C(=N/NC(=O)Nc2ccc(C)cc2)O[C@H](CO)[C@@H](O)[C@@H]1O
